{"source": "paper PMC7797712", "about": "(Medicinal Chemistry Research, 2021)", "data": [{"molecular_target": "HBV core protein (Hepatitis B virus genotype D subtype ayw, UniProt P03146)", "sequence (P03146 whole entry)": "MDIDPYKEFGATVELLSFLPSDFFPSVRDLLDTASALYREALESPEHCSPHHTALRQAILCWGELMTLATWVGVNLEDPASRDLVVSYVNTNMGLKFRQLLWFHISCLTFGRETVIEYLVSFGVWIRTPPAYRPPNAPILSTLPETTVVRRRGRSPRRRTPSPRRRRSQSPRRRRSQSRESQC", "assay": "Western blot assay of HBV core protein dephosphorylation in AML12HBV_DE11 cells", "type": "cell-based", "conditions": "30 h, ENAN-34017 2 µM, Bay 41-4109 2 µM, entecavir 1 µM", "in_short": "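Controls: cells kept with tetracycline, or tetracycline-free and mock treated. Test cells tetracycline-free, treated 30 h, then lysed in LDS loading buffer and boiled 100 °C for 20 min. Run on 12% Bis-Tris gel in MOPS buffer, transferred to PVDF. Hyper-phosphorylated and dephosphorylated/hypophosphorylated core protein detected by western blot; β-actin loading control.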", "values": [{"compound": "C=C1[C@H](CO)[C@@H](O)C[C@@H]1n1cnc2c(=O)[nH]c(N)nc21", "note": "[entecavir, reference compound]", "Effect on Cp dephosphorylation": "did not affect Cp dephosphorylation"}]}, {"system": "cytoplasmic HBV-DNA replication in AML12HBV10 cells", "assay": "Antiviral assay in AML12HBV10 cells", "type": "cell-based, hepatitis B virus", "conditions": "AML12HBV10 cells; SAR statement of the text", "in_short": "(§1)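 AML12-derived mouse hepatocyte line carrying a tetracycline-inducible, envelope-deficient HBV genome; seeded at 2 × 10^4 cells/well in tetracycline-free medium. Next day, mock or twofold serial dilution (10 to 0.08 µM) for 48 h. Cells lysed in Tris-HCl pH 7.5/EDTA/NaCl/1% NP-40. Half the lysate NaOH-denatured, neutralised, dot-blotted and hybridised with 32P-labelled HBV minus-strand riboprobe. Phosphorimager quantification; EC50 = concentration reducing HBV DNA by 50%.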", "values": [{"compound": "COc1ccc(CN2CN(C(=O)Nc3ccc(F)c(Cl)c3)CCC2=O)c(OC)c1", "note": "[Compound 28, N-(3-chloro-4-fluorophenyl)-3-(2,4-dimethoxybenzyl)-4-oxotetrahydropyrimidine-1(2H)-carboxamide]", "Anti-HBV potency compared with 27 (58031), in words": "slightly weaker potency"}, {"compound": "O=C1CCN(C(=O)Nc2ccc(F)c(Cl)c2)CN1Cc1ccncc1", "note": "[Compound 29, N-(3-chloro-4-fluorophenyl)-4-oxo-3-(pyridin-4-ylmethyl)tetrahydropyrimidine-1(2H)-carboxamide]", "Anti-HBV potency compared with 27 (58031), in words": "less active"}, {"compound": "O=C1CCN(C(=O)Nc2ccc(F)c(Cl)c2)CN1Cc1ccccn1", "note": "[Compound 30, N-(3-chloro-4-fluorophenyl)-4-oxo-3-(pyridin-2-ylmethyl)tetrahydropyrimidine-1(2H)-carboxamide]", "Anti-HBV potency compared with 27 (58031), in words": "less active"}, {"compound": "O=C1CCN(C(=O)Nc2ccc(F)c(Cl)c2)CN1CC1CCN(c2ccccc2)C1", "note": "(centres unmarked) [Compound 32, N-(3-chloro-4-fluorophenyl)-4-oxo-3-((1-phenylpyrrolidin-3-yl)methyl)tetrahydropyrimidine-1(2H)-carboxamide]", "Anti-HBV potency compared with 27 (58031), in words": "failed to improve the potencies"}, {"compound": "O=C1CCN(C(=O)Nc2ccc(F)c(Cl)c2)CN1CC1CN(c2ccccc2)C(=O)O1", "note": "(centres unmarked) [Compound 33, N-(3-chloro-4-fluorophenyl)-4-oxo-3-((2-oxo-3-phenyloxazolidin-5-yl)methyl)tetrahydropyrimidine-1(2H)-carboxamide]", "Anti-HBV potency compared with 27 (58031), in words": "failed to improve the potencies"}, {"compound": "O=C1CCN(C(=O)Nc2cccc(Cl)c2)CN1Cc1ccc(F)cc1F", "note": "[Compound 35, N-(3-chlorophenyl)-3-(2,4-difluorobenzyl)-4-oxotetrahydropyrimidine-1(2H)-carboxamide]", "Anti-HBV potency compared with 27 (58031), in words": "comparable activities"}, {"compound": "O=C1CCN(C(=O)Nc2ccc(F)c(C(F)F)c2)CN1Cc1ccc(F)cc1F", "note": "[Compound 36, 3-(2,4-difluorobenzyl)-N-(3-(difluoromethyl)-4-fluorophenyl)-4-oxotetrahydropyrimidine-1(2H)-carboxamide]", "Anti-HBV potency compared with 27 (58031), in words": "comparable activities"}, {"compound": "O=C1CCN(C(=O)Nc2cc(F)c(F)c(F)c2)CN1Cc1ccc(F)cc1F", "note": "[Compound 40, 3-(2,4-difluorobenzyl)-4-oxo-N-(3,4,5-trifluorophenyl)tetrahydropyrimidine-1(2H)-carboxamide]", "Anti-HBV potency compared with 27 (58031), in words": "reduced the activities"}, {"compound": "O=C1CCN(C(=O)Nc2cc(F)c(F)cc2Cl)CN1Cc1ccc(F)cc1F", "note": "[Compound 41, N-(2-chloro-4,5-difluorophenyl)-3-(2,4-difluorobenzyl)-4-oxotetrahydropyrimidine-1(2H)-carboxamide]", "Anti-HBV potency compared with 27 (58031), in words": "reduced the activities"}, {"compound": "O=C1CCN(C(=O)Nc2cc(Cl)c(F)c(Cl)c2)CN1Cc1ccc(F)cc1F", "note": "[Compound 42, N-(3,5-dichloro-4-fluorophenyl)-3-(2,4-difluorobenzyl)-4-oxotetrahydropyrimidine-1(2H)-carboxamide]", "Anti-HBV potency compared with 27 (58031), in words": "reduced the activities"}, {"compound": "O=C1CCN(C(=O)NCc2ccccc2F)CN1Cc1ccc(F)cc1F", "note": "[Compound 43, 3-(2,4-difluorobenzyl)-N-(2-fluorobenzyl)-4-oxotetrahydropyrimidine-1(2H)-carboxamide]", "Anti-HBV potency compared with 27 (58031), in words": "not tolerated"}, {"compound": "CC1CC(=O)N(Cc2ccc(F)cc2F)CN1C(=O)Nc1ccc(F)c(Cl)c1", "note": "(centres unmarked) [Compound 44, N-(3-chloro-4-fluorophenyl)-3-(2,4-difluorobenzyl)-6-methyl-4-oxotetrahydropyrimidine-1(2H)-carboxamide]", "Anti-HBV potency compared with 27 (58031), in words": "reduced activity"}, {"compound": "O=C1CC(Cc2cc(F)c(F)cc2F)N(C(=O)Nc2ccc(F)c(Cl)c2)CN1Cc1ccc(F)cc1F", "note": "(centres unmarked) [Compound 45, N-(3-chloro-4-fluorophenyl)-3-(2,4-difluorobenzyl)-4-oxo-6-(2,4,5-trifluorobenzyl)tetrahydropyrimidine-1(2H)-carboxamide]", "Anti-HBV potency compared with 27 (58031), in words": "deteriorated the potency"}, {"compound": "O=C1CC(CN2CCC(F)(F)CC2)N(C(=O)Nc2ccc(F)c(Cl)c2)CN1Cc1ccc(F)cc1F", "note": "(centres unmarked) [Compound 46, N-(3-chloro-4-fluorophenyl)-3-(2,4-difluorobenzyl)-6-((4,4-difluoropiperidin-1-yl)methyl)-4-oxotetrahydropyrimidine-1(2H)-carboxamide]", "Anti-HBV potency compared with 27 (58031), in words": "deteriorated the potency"}, {"compound": "O=C1CC(CN2CCC(F)(F)C2)N(C(=O)Nc2ccc(F)c(Cl)c2)CN1Cc1ccc(F)cc1F", "note": "(centres unmarked) [Compound 47, N-(3-chloro-4-fluorophenyl)-3-(2,4-difluorobenzyl)-6-((3,3-difluoropyrrolidin-1-yl)methyl)-4-oxotetrahydropyrimidine-1(2H)-carboxamide]", "Anti-HBV potency compared with 27 (58031), in words": "deteriorated the potency"}, {"compound": "CC1(C)CN(C(=O)Nc2ccc(F)c(Cl)c2)CN(Cc2ccc(F)cc2F)C1=O", "note": "[Compound 48, N-(3-chloro-4-fluorophenyl)-3-(2,4-difluorobenzyl)-5,5-dimethyl-4-oxotetrahydropyrimidine-1(2H)-carboxamide]", "Anti-HBV potency compared with 27 (58031), in words": "diminished the activities only by two to threefold"}, {"compound": "O=C1C2CCCC2N(C(=O)Nc2ccc(F)c(Cl)c2)CN1Cc1ccc(F)cc1F", "note": "(centres unmarked) [Compound 49, N-(3-chloro-4-fluorophenyl)-3-(2,4-difluorobenzyl)-4-oxooctahydro-1H-cyclopenta[d]pyrimidine-1-carboxamide]", "Anti-HBV potency compared with 27 (58031), in words": "diminished the activities only by two to threefold"}, {"compound": "O=C(Nc1ccc(F)c(Cl)c1)N1CC(c2ccccc2)C(=O)N(Cc2ccc(F)cc2F)C1", "note": "(centres unmarked) [Compound 50, N-(3-chloro-4-fluorophenyl)-3-(2,4-difluorobenzyl)-4-oxo-5-phenyltetrahydropyrimidine-1(2H)-carboxamide]", "Anti-HBV potency compared with 27 (58031), in words": "comparable or slightly better potencies"}, {"compound": "O=C(Nc1ccc(F)c(Cl)c1)N1CC(Cc2ccccc2)C(=O)N(Cc2ccc(F)cc2F)C1", "note": "(centres unmarked) [Compound 51, 5-benzyl-N-(3-chloro-4-fluorophenyl)-3-(2,4-difluorobenzyl)-4-oxotetrahydropyrimidine-1(2H)-carboxamide]", "Anti-HBV potency compared with 27 (58031), in words": "diminished the activities only by two to threefold"}, {"compound": "O=C(Nc1ccc(F)c(Cl)c1)N1CC(n2cc(C3CC3)nn2)C(=O)N(Cc2ccc(F)cc2F)C1", "note": "(centres unmarked) [Compound 52, N-(3-chloro-4-fluorophenyl)-5-(4-cyclopropyl-1H-1,2,3-triazol-1-yl)-3-(2,4-difluorobenzyl)-4-oxotetrahydropyrimidine-1(2H)-carboxamide]", "Anti-HBV potency compared with 27 (58031), in words": "comparable or slightly better potencies"}, {"compound": "O=C(NC1CN(C(=O)Nc2ccc(F)c(Cl)c2)CN(Cc2ccc(F)cc2F)C1=O)c1ccc(F)cc1F", "note": "(centres unmarked) [Compound 53, N-(3-chloro-4-fluorophenyl)-5-(2,4-difluorobenzamido)-3-(2,4-difluorobenzyl)-4-oxotetrahydropyrimidine-1(2H)-carboxamide]", "Anti-HBV potency compared with 27 (58031), in words": "comparable or slightly better potencies"}, {"compound": "Cc1ccc(S(=O)(=O)NC2CN(C(=O)Nc3ccc(F)c(Cl)c3)CN(Cc3ccc(F)cc3F)C2=O)cc1", "note": "(centres unmarked) [Compound 54, N-(3-chloro-4-fluorophenyl)-3-(2,4-difluorobenzyl)-5-(4-methylphenylsulfonamido)-4-oxotetrahydropyrimidine-1(2H)-carboxamide]", "Anti-HBV potency compared with 27 (58031), in words": "comparable or slightly better potencies"}, {"compound": "C=CC(=O)NC1CN(C(=O)Nc2ccc(F)c(Cl)c2)CN(Cc2ccc(F)cc2F)C1=O", "note": "(centres unmarked) [Compound 55, 5-acrylamido-N-(3-chloro-4-fluorophenyl)-3-(2,4-difluorobenzyl)-4-oxotetrahydropyrimidine-1(2H)-carboxamide]", "Anti-HBV potency compared with 27 (58031), in words": "comparable or slightly better potencies"}]}, {"system": "cytoplasmic HBV-DNA replication in AML12HBV10 cells", "assay": "Antiviral assay in AML12HBV10 cells", "type": "cell-based, hepatitis B virus", "conditions": "Hepatitis B virus, AML12HBV10, 48 h, read-out: EC50 (50% inhibitory concentration of cytoplasmic HBV-DNA replication)", "in_short": "as §1", "units": {"EC50": "µM"}, "values": [{"compound": "O=C1CCN(C(=O)Nc2ccc(F)c(Cl)c2)CN1Cc1ccc(F)cc1", "note": "[Compound 21, N-(3-chloro-4-fluorophenyl)-3-(4-fluorobenzyl)-4-oxotetrahydropyrimidine-1(2H)-carboxamide]", "EC50": 2.02}, {"compound": "O=C1CCN(C(=O)Nc2ccc(F)c(Cl)c2)CN1CCc1ccc(F)cc1", "note": "[Compound 22, N-(3-chloro-4-fluorophenyl)-3-(4-fluorophenethyl)-4-oxotetrahydropyrimidine-1(2H)-carboxamide]", "EC50": 5.08}]}]}
